# Experimental data taken from ChEMBL document CHEMBL1135595, “Design, synthesis and biological evaluation of novel N-alkyl- and N-acyl-(7-substituted-2-phenylimidazo[1,2-a][1,3,5]triazin-4-yl)amines (ITAs) as novel A(1) adenosine receptor antagonists” (J Med Chem, 2002).
# pKi: −log10 of the molar value.
# How the values were obtained:
# [1] = target: T1, Adenosine receptor A1 (Bos taurus, UniProt P28190); assay: Displacement of [3H]CHA from Adenosine A1 receptor in bovine cortical membranes.; format: cell membranes
# T1 sequence (P28190 whole entry): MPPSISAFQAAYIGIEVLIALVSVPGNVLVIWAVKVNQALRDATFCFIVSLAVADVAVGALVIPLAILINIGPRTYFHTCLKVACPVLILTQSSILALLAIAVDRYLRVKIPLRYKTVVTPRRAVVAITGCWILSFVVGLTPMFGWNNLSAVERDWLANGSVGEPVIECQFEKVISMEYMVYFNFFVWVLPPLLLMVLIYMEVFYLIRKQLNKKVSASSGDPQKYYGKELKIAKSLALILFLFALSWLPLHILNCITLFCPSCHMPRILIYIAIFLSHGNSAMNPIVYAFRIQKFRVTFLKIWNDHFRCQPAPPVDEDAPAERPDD
# Summary of the method: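 Compounds were dissolved in DMSO (≤2% in assay) and tested at six or more concentrations. n = 4 independent experiments in triplicate. Ki and IC50 ± SEM came from iterative curve fitting. Protein was measured with BSA as standard after NaOH (0.75 N) solubilization.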
# [2] = target: Adenosine receptor A2a (Bos taurus); assay: Displacement of [3H]- CGS-21680 from Adenosine A2a receptor in bovine striatal membranes.
Structure (SMILES),pKi [1],pKi [2]
CC(=O)CNc1nc(-c2ccccc2)nc2nc(C(C)C)cn12,5.63,–
Cc1cn2c(NC34C[C@H]5C[C@@H](C3)C[C@@H](C4)C5)nc(-c3ccccc3)nc2n1,6.29,< 5.00
CC(=O)CNc1nc(-c2ccccc2)nc2nc(C)cn12,7.92,< 5.00
Cc1cn2c(NC(=O)c3ccccc3)nc(-c3ccccc3)nc2n1,7.57,–
CC(=O)Nc1nc(-c2ccccc2)nc2nc(-c3ccccc3)cn12,7.64,5.49
CC(=O)CNc1nc(-c2ccccc2)nc2nc(-c3ccccc3)cn12,< 5.00,–
Cc1cn2c(NCC3CCCCC3)nc(-c3ccccc3)nc2n1,6.64,–
Cc1cn2c(NC3CCCC3)nc(-c3ccccc3)nc2n1,7.39,5.39
Cc1cn2c(NCc3ccccc3)nc(-c3ccccc3)nc2n1,5.41,–
CC(C)c1cn2c(NC(=O)C3CCCC3)nc(-c3ccccc3)nc2n1,8.24,< 5.00
O=C(Nc1nc(-c2ccccc2)nc2nc(-c3ccccc3)cn12)C1CCCC1,7.77,5.60
Cc1cn2c(NC(=O)C3CCCCC3)nc(-c3ccccc3)nc2n1,6.94,–
Cc1cn2c(NC(=O)C3CCCC3)nc(-c3ccccc3)nc2n1,8.36,–
CCc1cn2c(NCC(C)=O)nc(-c3ccccc3)nc2n1,< 5.00,–
CCC(=O)CNc1nc(-c2ccccc2)nc2nc(C)cn12,< 5.00,< 5.00
CCc1cn2c(NC(=O)C3CCCC3)nc(-c3ccccc3)nc2n1,8.48,–
Cc1cn2c(N)nc(-c3ccccc3)nc2n1,6.48,–
CC(=O)Nc1nc(-c2ccccc2)nc2nc(C)cn12,6.07,< 5.00
